Assay outcomes: PubChem BioAssay, The Scripps Research Institute Molecular Screening Center
M5 antag: antagonists of human muscarinic M5 receptor (CHRM5); 360,000 compounds, 0.59% hits; inhibition, % at 3 µM; CHO-hM5 cells, Fluo-8 calcium fluorescence, ACh EC80;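 active means inhibition above a per-plate cutoff, the mean of that plate's test compounds plus 3 SD, cut at about 27% in these data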
M5 ag: agonists of human muscarinic M5 receptor (CHRM5); 360,000 compounds, 0.19% hits; activation, % at 3 µM; CHO-K1 hM5 cells, Fluo-8 calcium fluorescence; 0% DMSO wells, 100% maximal acetylcholine response; P08912;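 active means activation above the run's mean over test compounds plus 3 SD, cut at about 23% in these data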;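 further: signal is peak over basal fluorescence ratio across the kinetic read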
CHRM5 PAM: potentiates acetylcholine response at human M5 receptor; P08912; CHO-K1 hM5, Fluo-8 calcium, ACh EC20 PAM; 0% = ACh EC20, 100% = ACh EC100; activation, % at 3 µM; 360,000 compounds, 0.3% hits; AID 624038;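 active means activation above the run cutoff, the mean activation of all test compounds plus 3 SD, cut at about 18% in these data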
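Probe or stimulus: acetylcholine, EC20 level; Assay system: human M5 receptor in CHO-K1 cells; Schedule: compound preincubation 140 s before EC20 acetylcholine addition; Technique: intracellular calcium via Fluo-8 fluorescence; Dosing: single-point, 3 µM nominal; Read-out basis: percent activation from peak-over-basal fluorescence ratio, scaled EC20-to-EC100 acetylcholine; Repeats: one well per compound, no replicates.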
CHRM4 antagonist: CHRM4 antagonism in calcium assay; CHO-hM4 cells, ACh EC80, Fluo-8 calcium fluorescence; AID 624125; 360,000 compounds, 0.73% hits; P08173; inhibition, % at 3 µM;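 active means inhibition above its plate's cutoff, the mean inhibition of sample wells plus 3 SD, cut at about 27% in these data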
Target sequence (P08173 whole entry, looked up): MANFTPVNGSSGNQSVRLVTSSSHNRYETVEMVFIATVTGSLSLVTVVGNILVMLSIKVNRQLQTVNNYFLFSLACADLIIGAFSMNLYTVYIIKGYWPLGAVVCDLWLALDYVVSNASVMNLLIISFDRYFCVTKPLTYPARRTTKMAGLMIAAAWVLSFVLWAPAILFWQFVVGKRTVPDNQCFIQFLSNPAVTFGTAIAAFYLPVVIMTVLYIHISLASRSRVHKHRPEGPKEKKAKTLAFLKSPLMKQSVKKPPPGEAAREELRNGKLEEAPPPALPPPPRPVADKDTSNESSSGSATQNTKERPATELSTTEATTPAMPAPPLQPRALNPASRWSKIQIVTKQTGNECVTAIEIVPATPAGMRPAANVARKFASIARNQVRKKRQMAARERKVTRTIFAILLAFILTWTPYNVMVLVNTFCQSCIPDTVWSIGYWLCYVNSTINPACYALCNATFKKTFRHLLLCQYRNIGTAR
CHRM4 PAM: potentiates acetylcholine response at human M4 receptor. 360,000 compounds, 0.4% hits. AID 624126. activation, % at 3 µM. CHO-K1 hM4/Gqi5, Fluo-8 calcium fluorescence, ACh EC20; 0% = ACh EC20, 100% = maximal ACh;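 active means activation above its plate's cutoff, the mean activation of sample wells plus 3 SD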
CHRM4 agonist: CHRM4 agonism in calcium assay. P08173. CHO-K1 hM4/Gqi5, Fluo-8 calcium fluorescence; vehicle 0%, full acetylcholine response 100%. 360,000 compounds, 0.14% hits. activation, % at 3 µM;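 active means activation above the run mean over all test wells plus 3 SD, cut at about 32% in these data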;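 further: peak over basal fluorescence ratio per well then scaled between controls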
Of the large screens only hits and unclear results are named; the others gave an inactive call. Hits are enriched below; roughly 1.8% of the tested compounds scored in any of these assays.

O=C(Cc1ccc(Cl)cc1)Nc1ccccc1C(=O)N1CCCCC1	M5 antag 28
COc1ccc(/C=C/C(=O)OCC(=O)Nc2cccc(C(C)=O)c2)cc1	none
CS(=O)(=O)N1CCN(c2ccc([N+](=O)[O-])c3cccnc23)CC1	CHRM4 antagonist 34.9
C=C1CC2(OC1=O)c1ccccc1CCc1ccccc12	CHRM4 antagonist 47.6
CC(OC(=O)c1n[nH]c2ccccc12)C(=O)Nc1ccccc1[N+](=O)[O-] (configuration not stated)	none
Clc1cccc(CNc2ccn3nc(-c4ccccc4)cc3n2)c1	CHRM4 PAM 16.1
O=C(Sc1cccc2cccnc12)c1ccccc1Br	CHRM4 antagonist 39
Cc1ccc(S(=O)(=O)N2C[C@H]3C(=O)C[C@@H](c4ccc(Cl)cc4)N(S(=O)(=O)c4ccccc4C)[C@H]3C[C@H]2c2ccc(Cl)cc2)cc1	none
CCN1CCN(Cc2ccc(NC(=O)c3ccc(C)c(NC(=O)c4ccnnc4)c3)cc2C(F)(F)F)CC1	none
CCCOc1ccc(C(=O)NNC(=S)NC(=O)c2ccco2)cc1	M5 antag 30.6, M5 ag 59.7, CHRM4 agonist 126.2
Cn1c(CCN2CCN(c3ccccn3)CC2)nc2cc(NC(=O)COc3ccc(Cl)cc3)ccc21	M5 antag 27
O=C([O-])c1ccccc1-[n+]1c(-c2ccccc2)cc(-c2ccccc2)cc1-c1ccccc1	CHRM4 antagonist 61
CN(C)c1ccc(/C=C/c2cccc[n+]2[O-])cc1	none
CC(C)(C)c1cc(C(=O)NCCN2CCCC2)cc(C(C)(C)C)c1	none
Cc1c(C(=O)N2CCN(C3CCS(=O)(=O)C3)CC2)oc2ccc(Cl)cc12 (configuration not stated)	none
O=C(O)C1CCC(=O)N(C2CCCCC2)C1c1ccccc1Cl (configuration not stated)	CHRM5 PAM 19
CCCCNC(=S)Nc1cccc(S(=O)(=O)NC2=NCCC2)c1	none
CCNC(=S)NNC(=O)CC(C)C	none
Cc1cc(SCC(=O)c2cccs2)n2nc(C)c(-c3ccc(Cl)cc3)c2n1	CHRM4 PAM 23.2
CC(=O)N1CCN(S(=O)(=O)c2cccc(C(=O)NCc3ccc(F)cc3)c2)CC1	none
CN1CCCC1=Nc1ccccc1	none
CCOCC(=O)Nc1ccccc1C(=O)O	CHRM4 PAM 26
CN(C)CCCNC(=O)/C(=C\C=C\c1ccccc1)NC(=O)c1ccc([N+](=O)[O-])cc1	none
O=C(NCC(c1ccccc1Cl)N1CCCC1)c1ccc(N2CCCC2=O)cc1 (configuration not stated)	none
CC(C)(CN1CCN(c2ccccc2)CC1)NS(=O)(=O)c1ccccc1	CHRM4 antagonist 31.1
CCC[C@H]1CN(c2ccc(Br)cc2)C(=O)[C@@H]1CC(=O)Nc1ccc(OC)cc1	none
COCCC(=O)N1CCOCC1c1cc(C(=O)Nc2ccccc2)no1 (configuration not stated)	none
CC(=O)Oc1ccccc1/C=C/c1ccc2ccccc2[n+]1C	M5 antag 32
O=c1nc(N2CCCC2)nc(N2CCCC2)[nH]1	none
N#CC(C#N)=C1C=C2C=C(N3CCOCC3)CCC2CC1 (configuration not stated)	M5 ag 36.8, CHRM4 antagonist 29.0, CHRM4 agonist 51.6
Cc1cccc(C)c1-c1ccc(CN2C(CC(C)C)C(=O)N(Cc3cn(CCO)nn3)CCS2(=O)=O)cc1 (configuration not stated)	CHRM4 antagonist 28
COc1ccccc1-[n+]1c(C)cc(/C=C2\Sc3ccccc3N2C)cc1C	M5 antag 53, CHRM4 antagonist 40
CCOC(=O)[C@]12CCC=C1N(Cc1ccccc1)C(=O)[C@H](CC(=O)NCCCCc1ccccc1)C2	none
c1ccc(C(c2ccccc2)c2noc(CN3CCN(C4CCCC4)CC3)n2)cc1	CHRM4 antagonist 30.1
COc1ccc(-[n+]2c(C)cc(/C=C3\Sc4ccccc4N3C)cc2C)cc1	M5 antag 48, CHRM4 antagonist 50
O=C(/C=C/c1ccc(S(=O)(=O)NCc2ccco2)cc1)NCc1cccc(Cl)c1	M5 antag 32.4
N#Cc1ccccc1S(=O)(=O)N1CCC(C(=O)Nc2cccc(C(=O)NC3CC3)c2)CC1	none
O=C(NCc1cccs1)c1csc([C@@H]2C[C@H](O)[C@@H](CO)O2)n1	none
Cc1cccc(OC(=O)C2C(c3ccccc3)C(C(=O)O)C2c2ccccc2)c1 (configuration not stated)	CHRM4 PAM 31
CC(=O)NC12CC3CC(C1)CC(C(=O)NCc1ccc(C)cc1)(C3)C2	none
COc1ccccc1C(=O)COC(=O)c1cc([N+](=O)[O-])ccc1N1CCOCC1	none
CCCCNC(=O)CN1C(=O)CSc2ccc(S(=O)(=O)N3CCOCC3)cc21	none
COCCNCCOc1ccc(C)cc1[N+](=O)[O-]	none
Cc1sc2ncn(CC(=O)N3CCC(C(N)=O)CC3)c(=O)c2c1S(=O)(=O)N1CCOCC1	none
NS(=O)(=O)c1ccc(CCNCc2cc(Br)ccc2OCc2ccccc2F)cc1	M5 antag 28.4, CHRM4 antagonist 27.7
Cn1c(=O)c2[nH]c(C3CC=CCC3)nc2n(C)c1=O (configuration not stated)	none
FC(F)Oc1ccc(NC(=S)NCc2ccccc2)cc1Cl	M5 antag 33
COc1cc(/C=C(/C#N)c2ccc(F)cc2)ccc1Oc1ccc([N+](=O)[O-])cn1	M5 antag 35.4
CCc1ccc(OC2(C)CCN(Cc3ccccc3OC(F)F)C2)cc1 (configuration not stated)	none
COCCNc1ncnc2c1ncn2[C@H]1CN(Cc2cc(OC)c(OC)c(OC)c2)C[C@@H](CO)O1	none
COc1ccc(-c2nc3ccccn3c2NCc2ccc3c(c2)OCO3)cc1	none
COc1ccc(C(=O)C(C)[n+]2ccc(C)c3ccccc32)cc1[N+](=O)[O-] (configuration not stated)	CHRM4 antagonist 27
CC(=O)Nc1ccc(NC(=O)C(OC(=O)c2ccccc2)C(OC(=O)c2ccccc2)C(=O)O)cc1 (configuration not stated)	none
